This note sets out measurements from PMC5749269 (ACS biomaterials science & engineering, 2017).

Where no end group is shown, it is not given here.

One data set can be described thus: Zeta potential analysis. Format: physicochemical. The following applies: 100 μM in water, n = 3. The procedure, abridged:
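Micelles made by methanol thin-film evaporation, overnight vacuum drying and 30 min hydration at 80 °C, then cooled to room temperature. Zeta potential measured on 100 μM micelles dissolved in water, n = 3.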

The subject of data set [1] is WEHI 274.1 murine monocytes. In words: Chemotaxis assay. Particulars: 1000 μM, 4 h, transwell 8 μm pores, Pico Green, n = 5, mean ± SEM. Format: cell-based.
Data set [2] relates to 22Rv1 prostate cancer cells. Format: cell-based. Particulars: 72 h.
Data set [3] deals with PC3 prostate cancer cells. In words: In vitro cytotoxicity. Particulars: 72 h. Format: cell-based.
The test system of data set [4] is CCR2 gene expression in 22Rv1 prostate cancer cells. In words: CCR2 expression by qRT-PCR. The following applies: 22Rv1 cells, 5 μM (noncytotoxic), vs PBS, n = 3. Format: cell-based. The procedure, abridged: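 22Rv1 cells kept in RPMI-1640 with 10% FBS and 1% penicillin-streptomycin at 37 °C, 5% CO2, treated with test compound at 5 μM or PBS. cDNA made with an RT2 first-strand kit and amplified with RT2 SYBR Green qPCR master mix. Relative expression vs Actb or GAPDH housekeeping gene by the 2ΔΔCq method. n = 3, mean ± SEM.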
Background: Real-time PCR tracks product formation cycle by cycle.

Data set [5] relates to WEHI 274.1 murine monocytes. In words: In vitro cell viability. Particulars: MTS assay, varying concentrations, 24 and 72 h, n = 6. (Formazan colour is commonly taken as a measure of viable cells.)

What is called IC50 is the concentration at which inhibition is half-maximal. With “CYNSLVFRIRNSTQRKYRASISTK-OH [scrambled peptide]”, the zeta potential in “Zeta potential analysis” is given as 7.2 ± 3.4 mV. Further, the “migrated monocytes (DNA quantification)” value in data set [1] amounted to 13.9 ± 2.8 ng DNA/mL. The IC50 is 76.1 ± 15.8 µM in data set [2] and more than 100 µM in data set [3]. Further, the “downregulation of CCR2 gene expression” value in data set [4] is “unappreciable CCR2 changes”. For the same substance, in data set [5], the “cell viability of monocytes” value is recorded as “no decrease in cell viability”.
